According to PMC6378121 (Bioorganic chemistry, 2018):
Like-named read-outs stand apart in the source and are kept apart here.

Legend:
[1] = target: recombinant human P-gp (Homo sapiens, UniProt P08183); test: Pgp-Glo assay; details: for Luminescence from unmetabolized ATP (P-gp ATPase stimulation or inhibition): 20 μM compound, 5 mM ATP, 1 hr at 37°C, normalized to Na3VO4
[2] = target: PARP-1 (Homo sapiens, UniProt P09874); test: PARP-1 radioligand binding assay with [125I]KX1 in OVCAR8 cells
Method in brief: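 OVCAR8 ovarian cancer cells (BRCA1 methylated) seeded at 40,000 cells/well 24 h before the assay. Test compound diluted in RPMI (100 μM–0.064 nM), added with the [125I]KX1 radioligand, equilibrated 1 hr, then washed with PBS. Wells counted on a gamma counter. IC50 from non-linear sigmoidal dose-response fit, n=3; dose ranges were adjusted between repeats.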

[3] = tested on: P-gp; details: cited from earlier work

Sequence of recombinant human P-gp (P08183 whole entry): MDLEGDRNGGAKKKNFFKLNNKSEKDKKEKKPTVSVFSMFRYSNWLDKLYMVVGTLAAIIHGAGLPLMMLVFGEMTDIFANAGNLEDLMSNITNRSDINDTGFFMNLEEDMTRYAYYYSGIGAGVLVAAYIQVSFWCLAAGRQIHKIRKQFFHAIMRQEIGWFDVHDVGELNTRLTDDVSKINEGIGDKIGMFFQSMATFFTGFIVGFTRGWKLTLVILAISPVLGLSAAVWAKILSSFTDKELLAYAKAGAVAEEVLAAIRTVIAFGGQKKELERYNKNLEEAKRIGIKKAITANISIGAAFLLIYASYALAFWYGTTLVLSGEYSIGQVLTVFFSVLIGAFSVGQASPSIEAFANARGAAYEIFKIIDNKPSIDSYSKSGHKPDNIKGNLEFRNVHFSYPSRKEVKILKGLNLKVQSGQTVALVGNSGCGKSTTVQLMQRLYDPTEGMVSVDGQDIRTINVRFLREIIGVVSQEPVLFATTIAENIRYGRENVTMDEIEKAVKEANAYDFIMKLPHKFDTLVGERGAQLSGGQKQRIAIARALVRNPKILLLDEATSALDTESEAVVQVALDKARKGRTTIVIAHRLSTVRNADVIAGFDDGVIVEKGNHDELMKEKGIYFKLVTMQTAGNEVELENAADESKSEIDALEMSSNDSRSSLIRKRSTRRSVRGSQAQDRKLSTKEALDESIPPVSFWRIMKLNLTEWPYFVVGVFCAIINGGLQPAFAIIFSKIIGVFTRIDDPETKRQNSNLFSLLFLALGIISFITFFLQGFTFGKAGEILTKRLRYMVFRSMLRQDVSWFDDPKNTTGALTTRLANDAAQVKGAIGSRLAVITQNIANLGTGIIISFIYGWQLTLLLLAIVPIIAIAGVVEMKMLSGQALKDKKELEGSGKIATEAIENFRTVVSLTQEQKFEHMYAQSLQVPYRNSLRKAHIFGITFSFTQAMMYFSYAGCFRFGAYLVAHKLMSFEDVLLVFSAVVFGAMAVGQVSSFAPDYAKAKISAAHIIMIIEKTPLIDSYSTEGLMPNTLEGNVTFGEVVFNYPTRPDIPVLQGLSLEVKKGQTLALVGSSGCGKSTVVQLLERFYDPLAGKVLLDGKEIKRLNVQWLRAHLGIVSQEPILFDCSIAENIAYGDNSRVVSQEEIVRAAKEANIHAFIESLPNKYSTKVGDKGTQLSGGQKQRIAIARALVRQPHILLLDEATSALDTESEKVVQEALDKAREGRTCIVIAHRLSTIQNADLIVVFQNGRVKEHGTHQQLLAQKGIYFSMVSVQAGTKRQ
Sequence of PARP-1 (P09874 whole entry): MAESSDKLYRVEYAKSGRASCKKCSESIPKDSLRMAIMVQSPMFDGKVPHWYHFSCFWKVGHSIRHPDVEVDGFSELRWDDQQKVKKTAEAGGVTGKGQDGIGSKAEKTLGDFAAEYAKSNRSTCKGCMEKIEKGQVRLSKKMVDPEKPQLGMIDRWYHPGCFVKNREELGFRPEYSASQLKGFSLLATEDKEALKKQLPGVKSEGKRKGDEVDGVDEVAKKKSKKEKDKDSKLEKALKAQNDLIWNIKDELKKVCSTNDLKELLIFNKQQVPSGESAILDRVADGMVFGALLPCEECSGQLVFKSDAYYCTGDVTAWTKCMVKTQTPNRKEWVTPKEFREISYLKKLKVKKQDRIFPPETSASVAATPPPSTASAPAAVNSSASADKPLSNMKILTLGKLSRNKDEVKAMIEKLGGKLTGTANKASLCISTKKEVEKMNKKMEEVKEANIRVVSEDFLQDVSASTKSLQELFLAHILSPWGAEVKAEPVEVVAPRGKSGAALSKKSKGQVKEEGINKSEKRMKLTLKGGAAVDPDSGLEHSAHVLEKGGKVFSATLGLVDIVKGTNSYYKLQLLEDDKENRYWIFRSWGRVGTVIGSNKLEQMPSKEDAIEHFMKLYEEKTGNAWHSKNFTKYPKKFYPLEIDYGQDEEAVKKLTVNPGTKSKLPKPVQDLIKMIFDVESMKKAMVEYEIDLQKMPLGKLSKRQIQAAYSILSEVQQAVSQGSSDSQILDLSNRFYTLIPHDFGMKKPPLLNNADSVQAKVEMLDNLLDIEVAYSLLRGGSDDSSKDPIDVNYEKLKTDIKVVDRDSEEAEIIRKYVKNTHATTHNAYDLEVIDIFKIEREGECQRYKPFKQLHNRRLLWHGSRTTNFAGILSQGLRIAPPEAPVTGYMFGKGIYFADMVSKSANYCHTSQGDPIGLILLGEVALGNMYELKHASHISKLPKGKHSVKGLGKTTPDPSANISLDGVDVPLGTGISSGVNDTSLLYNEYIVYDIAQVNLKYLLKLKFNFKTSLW

| SMILES | Luminescence from unmetabolized ATP (P-gp ATPase stimulation or inhibition) [1] | IC50 [2] [nM] | also measured |
| --- | --- | --- | --- |
| O=C(c1cc(Cc2n[nH]c(=O)c3ccccc23)ccc1F)N1CCC(OCCF)CC1 [Compound 9e, 4-(4-fluoro-3-(4-(2-fluoroethoxy)piperidine-1-carbonyl)benzyl)phthalazin-1(2H)-one] | increased luminescence | 3.9 ± 1.2 | P-gp substrate status ([1]; authors' conclusion from the P-gp assay): weak substrate for P-gp |
| O=C(c1cc(Cc2n[nH]c(=O)c3ccccc23)ccc1F)N1CC[C@@H](OCCF)C1 [Compound 9c, (R)-4-(4-fluoro-3-(3-(2-fluoroethoxy)pyrrolidine-1-carbonyl)benzyl)phthalazin-1(2H)-one] | – | 10.1 ± 1.1 | – |
| C[C@]12CCCN1CC1=NNC(=O)c3cc(F)cc4[nH]c2c1c34 [BGB-290] | – | – | P-gp substrate status [3]: weak P-gp substrates |
| [Na+].[Na+].[Na+].[O]=[V]([O-])([O-])[O-] [Na3VO4, reference compound] | increased luminescence | – | – |
| O=C(c1cc(Cc2n[nH]c(=O)c3ccccc23)ccc1F)N1CC2(C1)CN(c1ccc(F)cc1)C2 [Compound 14, 4-(4-fluoro-3-(6-(4-fluorophenyl)-2,6-diazaspiro[3.3]heptane-2-carbonyl)benzyl)phthalazin-1(2H)-one] | increased luminescence | 0.3 | – |
| COC1CCN(C(=O)c2cc(Cc3n[nH]c(=O)c4ccccc34)ccc2F)CC1 [Compound 2, AZD2461] | – | – | P-gp substrate status [3]: weak P-gp substrates; P-gp substrate status ([3]; listed as AZD2461): poor P-gp substrate |
| O=C(c1cc(Cc2n[nH]c(=O)c3ccccc23)ccc1F)N1CCCC(OCCF)CC1 (stereo not drawn) [Compound 9f, 4-(4-fluoro-3-(4-(2-fluoroethoxy)azepane-1-carbonyl)benzyl)phthalazin-1(2H)-one] | – | 5.6 ± 1.1 | – |
| O=C(c1cc(Cc2n[nH]c(=O)c3ccccc23)ccc1F)N1CCN(C(=O)C2CC2)CC1 [olaparib] | – | – | P-gp substrate status [3]: known substrates for P-gp |
| O=C(c1cc(Cc2n[nH]c(=O)c3ccccc23)ccc1F)N1CC2(CC(OCCF)C2)C1 [Compound 9a, 4-(4-fluoro-3-(6-(2-fluoroethoxy)-2-azaspiro[3.3]heptane-2-carbonyl)benzyl)phthalazin-1(2H)-one] | – | 10.7 ± 1.1 | – |
| O=C(c1cc(Cc2n[nH]c(=O)c3ccccc23)ccc1F)N1CC2(CC(c3ccc(F)cc3)C2)C1 [Compound 17, 4-(4-fluoro-3-(6-(4-fluorophenyl)-2-azaspiro[3.3]heptane-2-carbonyl)benzyl)phthalazin-1(2H)-one] | increased luminescence | 2.8 | – |
| O=C(c1cc(Cc2n[nH]c(=O)c3ccccc23)ccc1F)N1CC(OCCF)C1 [Compound 9b, 4-(4-fluoro-3-(3-(2-fluoroethoxy)azetidine-1-carbonyl)benzyl)phthalazin-1(2H)-one] | – | 7.5 ± 1.1 | – |
| C[C@]1(c2nc3c(C(N)=O)cccc3[nH]2)CCCN1 [veliparib] | – | – | P-gp substrate status [3]: weak P-gp substrates |
| O=C(c1cc(Cc2n[nH]c(=O)c3ccccc23)ccc1F)N1CC[C@H](OCCF)C1 [Compound 9d, (S)-4-(4-fluoro-3-(3-(2-fluoroethoxy)pyrrolidine-1-carbonyl)benzyl)phthalazin-1(2H)-one] | – | 6.8 | – |
| O=C(c1cc(Cc2n[nH]c(=O)c3ccccc23)ccc1F)N1CCN(c2ccc(F)cc2)CC1 [Compound 11a, 4-(4-fluoro-3-(4-(4-fluorophenyl)piperazine-1-carbonyl)benzyl)phthalazin-1(2H)-one] | – | 0.6 ± 1.2 | – |
| O=C(c1cc(Cc2n[nH]c(=O)c3ccccc23)ccc1F)N1CCC(c2ccc(F)cc2)CC1 [Compound 11b, 4-(4-fluoro-3-(4-(4-fluorophenyl)piperidine-1-carbonyl)benzyl)phthalazin-1(2H)-one] | increased luminescence | 1.3 | – |
